Measurements as given in ChEMBL document CHEMBL1121642, “Synthesis and antiherpetic activity of some 4-[(aryloxy)alkyl]pyrazoles” (1981).
In brackets after ≈: the same amount, converted by molar mass. Values belong to the molecule of their own block, whether it stands above or below them. Activity calls are given as the source filed them. The calls are words filed in the database; no cut-off is given here.

How the values were obtained:
[1] = system: Human alphaherpesvirus 2; assay: Tested in vitro for minimum inhibitory activity against Herpes simplex virus type -2 (HSV-2); assay type: functional
[2] = system: Human alphaherpesvirus 2; assay: Tested in vitro for minimum inhibitory activity against Herpes simplex virus type -2 (HSV-2); Inactive; assay type: functional, organism-based
[3] = species: Mus musculus; assay: Effect on the survival rate of mice infected intravaginally with Herpes simplex virus type -2 (HSV-2) at 10% dosage twice in a day; assay type: functional
Procedure, shortened: (§1)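 Mice infected intravaginally with a tampon (dental pellet) saturated with HSV suspension. Aqueous drug solution given intravaginally b.i.d. on cotton tampons, starting 4 h postinfection. Each tampon stayed in 24 h, was re-moistened with 0.02 mL drug 6 h after insertion, and was replaced daily. Deaths were recorded daily to 14 days. Read-out: % survival and average survival time, with survivors scored >14 days.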

[4] = species: Mus musculus; assay: Effect on the survival rate of mice infected intravaginally with Herpes simplex virus type -2 (HSV-2) at 5% dosage twice in a day; assay type: functional; procedure, shortened: as §1
[5] = system: Mus musculus; assay: Effect on the survival rate of mouse infected with herpes genitalis (HSV-2) administered intravaginally at 5% dosage twice in a day; assay type: functional
Procedure, shortened: (§2)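 HSV-2 mouse genital model, infected intravaginally. Drug prepared in water + 1% gum tragacanth and given intravaginally b.i.d. via saturated cotton tampons, starting 4 h postinfection. Tampons were re-dosed with 0.02 mL 6 h after insertion and replaced daily. Test ended at day 14, with survivors assigned survival time >14 days. Read-out: % survival and average survival time.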

[6] = system: Mus musculus; assay: (§3) Effect on the survival rate of mouse infected with herpes genitalis (HSV-2) administered intravaginally at 2% dosage twice in a day; assay type: functional; procedure, shortened: as §2
[7] = system: Human alphaherpesvirus 2; assay: as §3; assay type: functional; procedure, shortened: as §2

SMILES: CCc1n[nH]c(CC)c1CCCCOc1ccc(OC)cc1Cl
- MIC [1]: 6 µg/mL (≈ 17.8 µM)

SMILES: CCn1nc(C)c(CCCCCCOc2ccc(OC)cc2Cl)c1C
- MIC [1]: 0.7 µg/mL (≈ 1.92 µM)
- Average survival [3]: >9 days
- Survival [3]: 30%
- Average survival [4]: >10 days
- Survival [4]: 30%

SMILES: O=C(O)CP(=O)(O)O [FOSFONET]
- Average survival [5]: >13 days
- Survival [5]: 90%
- Average survival [6]: >13 days
- Survival [7]: 90%

SMILES: Nc1ncnc2c1ncn2[C@@H]1O[C@H](CO)[C@@H](O)[C@@H]1O [VIDARABINE]
- Average survival [5]: >13 days
- Survival [5]: 60%
- Average survival [6]: >9 days
- Survival [6]: 10%

SMILES: CCc1n[nH]c(CC)c1CCCCCCOc1ccc(O)cc1Cl
- MIC [1]: 12 µg/mL (≈ 34.2 µM)

SMILES: CCc1nn(C(=O)CCCN2CCOCC2)c(CC)c1CCCCCCOc1ccc(OC)cc1Cl
- MIC [1]: 3 µg/mL (≈ 5.77 µM)

SMILES: CCc1n[nH]c(CC)c1CCCCCCOc1ccc(Br)cc1
- MIC [2]: inactive

SMILES: CCc1nn(CC(=O)O)c(CC)c1CCCCCCOc1ccc(OC)cc1Cl
- MIC [2]: inactive

More lines, now with the values ahead:

- MIC [1]: 3 µg/mL (≈ 6.51 µM)
SMILES: COc1ccc(OCCCCCCc2c(-c3ccccc3)n[nH]c2-c2ccccc2)c(Cl)c1

- MIC [2]: inactive
SMILES: CCc1n[nH]c(CC)c1CCCCCCOc1ccc([N+](=O)[O-])cc1Cl

- MIC [1]: 6 µg/mL (≈ 17.9 µM)
SMILES: CCc1n[nH]c(CC)c1CCCCCCOc1ccc(Cl)cc1

- MIC [1]: 6 µg/mL (≈ 15.8 µM)
SMILES: CCc1nn(C)c(CC)c1CCCCCCOc1ccc(OC)cc1Cl

- MIC [1]: 3 µg/mL (≈ 6.8 µM)
SMILES: CCc1nn(-c2ccccc2)c(CC)c1CCCCCCOc1ccc(OC)cc1Cl

- MIC [2]: inactive
SMILES: CCc1nn(C(C)=O)c(CC)c1CCCCCCOc1ccc(OC)cc1Cl

- MIC [1]: 6 µg/mL (≈ 17.1 µM)
SMILES: CCc1n[nH]c(CC)c1CCCCCOc1ccc(OC)cc1Cl

- MIC [1]: 6 µg/mL (≈ 13.3 µM)
SMILES: CCOC(=O)Cn1nc(CC)c(CCCCCCOc2ccc(OC)cc2Cl)c1CC

- MIC [1]: 3 µg/mL (≈ 7.56 µM)
SMILES: CCc1n[nH]c(CC)c1CCCCCCOc1ccc([S+](C)[O-])cc1Cl (configuration not stated)
